Measured values reported in ChEMBL document CHEMBL1126568, “Nucleosides and nucleotides. 122. 2'-C-cyano-2'-deoxy-1-beta-D-arabinofuranosylcytosine and its derivatives. A new class of nucleoside with a broad antitumor spectrum” (J Med Chem, 1993).

How the values were obtained:
[1] = Tested in vitro inhibitory activity against human oral epidermoid carcinoma KB cells; format: functional, cell-based
Procedure, shortened: (§1)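 MTT growth assay: 2 × 10³ cells/well exposed to compound or left untreated for 72 h. MTT then added for 4 h more; formazan dissolved in DMSO and OD read at 540 nm. % inhibition = [1 − OD sample/OD control] × 100. IC₅₀ (μM) is the concentration giving 50% growth inhibition. Single-concentration inhibition measured at 100 μg/mL.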

L1210 [2] = experiment: Tested in vitro inhibitory activity against murine leukemia L1210; format: functional, cell-based; settings: Mus musculus; procedure, shortened: as §1
MCF7 = experiment: Tested in vitro against MCF-7 human breast adenocarcinoma; format: functional, cell-based; procedure, shortened: as §1
[3] = test system: KATO III stomach cancer cell line; experiment: Tested in vitro against KATO-III human stomach adenocarcinoma; format: functional, cell-based; procedure, shortened: as §1
ST-KM-1 = experiment: Tested in vitro against ST-KM human stomach adenocarcinoma; format: functional, cell-based; settings: ST-KM-1, Stomach; procedure, shortened: as §1
OST = experiment: Tested in vitro against OST human osteosarcoma; format: functional, cell-based; procedure, shortened: as §1
A-375 = experiment: Tested in vitro against A-375 cell line human melanoma; format: functional, cell-based; procedure, shortened: as §1
KKLS = experiment: Tested in vitro against KKLS human stomach adenocarcinoma; format: functional, cell-based; procedure, shortened: as §1
MKN-45 = experiment: Tested in vitro against MKN-45 human stomach adenocarcinoma; format: functional, cell-based; settings: MKN-45, Stomach; procedure, shortened: as §1
HOS-TE85 = experiment: Tested in vitro against MNNG/HOS cell line human osteosarcoma; format: functional, cell-based; procedure, shortened: as §1
HT-1080 = experiment: Tested in vitro against HT1080 cell line human fibrosarcoma; format: functional, cell-based; procedure, shortened: as §1
SW48 = experiment: Tested in vitro against SW-48 human colon adenocarcinoma; format: functional, cell-based; procedure, shortened: as §1
PC-13 = experiment: Tested in vitro against PC-13 human lung large cell carcinoma; format: functional, cell-based; procedure, shortened: as §1
COLO 320 = experiment: Tested in vitro against colo-320 human colon adenocarcinoma; format: functional, cell-based; settings: COLO 320, Colon; procedure, shortened: as §1
PC-8 = experiment: Tested in vitro against PC-8 human lung adenocarcinoma; format: functional, cell-based; procedure, shortened: as §1
PC-9 = experiment: Tested in vitro against PC-9 human lung adenocarcinoma; format: functional, cell-based; procedure, shortened: as §1
QG-95 = experiment: Tested in vitro against QG-95 human squamous cell carcinoma; format: functional, cell-based; procedure, shortened: as §1
L1210 [4] = experiment: Percent inhibition against murine leukemia L1210 at 100 ug/mL; format: functional; settings: Mus musculus; procedure, shortened: as §1
[5] = Percent inhibition against human oral epidermoid carcinoma KB cells at 100 ug/mL; format: functional; procedure, shortened: as §1
Mus musculus [6] = experiment: Percent treated was determined after administration at 750 mg/kg orally; format: functional; settings: route oral
Procedure, shortened: (§2)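 Female BDF₁ mice bearing subcutaneous M5076 (10⁶ cells, axillary). Oral dosing in saline or 5% DMA/0.5% CMC on days 1, 4, 7, 10, 13 and 16. Groups of six (three at 400 mg/kg), nine untreated controls. T/C (%) = median survival day of treated/median survival day of untreated controls × 100; 60-day survivors also recorded.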

Mus musculus [7] = experiment: Weight change in M5076 mouse reticulum cell sarcoma after administration at 250 mg/kg orally; format: functional; settings: route oral
Procedure, shortened: (§3)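 Female BDF₁ mice with subcutaneous axillary M5076 (10⁶ cells), oral dosing on days 1, 4, 7, 10, 13 and 16 in saline or 5% DMA/0.5% CMC. Body weight change (g) = mean weight on day 20 minus mean weight on day 1.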

Mus musculus [8] = experiment: Percent inhibition against M5076 mouse reticulum cell sarcoma after administration at 500 mg/kg orally on day 20; format: functional; settings: M5076, 480 h, route oral
Procedure, shortened: (§4)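 M5076 cells (10⁶ viable, counted by Trypan blue exclusion) implanted subcutaneously into the axillary region of female BDF₁ mice. Drug given orally on days 1, 4, 7, 10, 13 and 16 after inoculation, in saline or in 5% dimethylacetamide/0.5% carboxymethyl cellulose. Six mice per group (three at 400 mg/kg); untreated controls, nine mice. Tumor volume = 0.5 × length × width²; inhibition (%) = (1 − Vt/Vc) × 100 on day 20.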

Mus musculus [9] = experiment: Percent inhibition against M5076 mouse reticulum cell sarcoma after administration at 250 mg/kg orally on day 20; format: functional; settings: M5076, 480 h, route oral; procedure, shortened: as §4
Mus musculus [10] = experiment: Tested for 60-day survivors after administration at 500 mg/kg orally in M5076 mouse reticulum cell sarcoma; format: functional; settings: route oral
Procedure, shortened: (§5)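 Female BD2F1 mice were implanted s.c. with 1 × 10^6 M5076 cells and dosed orally on days 1, 4, 7, 10, 13 and 16. Vehicle was saline or 5% DMA in 0.5% CMC. Groups had six mice (three at 400 mg/kg), with nine untreated controls. The number of mice alive at 60 days was counted.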

Mus musculus [11] = experiment: Tested for 60-day survivors after administration at 750 mg/kg orally in M5076 mouse reticulum cell sarcoma; format: functional; settings: route oral; procedure, shortened: as §5
Mus musculus [12] = experiment: Tested for 60-day survivors after administration at 125 mg/kg orally in M5076 mouse reticulum cell sarcoma; format: functional; settings: route oral; procedure, shortened: as §5
Mus musculus [13] = experiment: Percent treated was determined after administration at 125 mg/kg orally; format: functional; settings: route oral; procedure, shortened: as §2
Mus musculus [14] = experiment: Percent inhibition against M5076 mouse reticulum cell sarcoma after administration at 125 mg/kg orally on day 20; format: functional; settings: M5076, 480 h, route oral; procedure, shortened: as §4
Mus musculus [15] = experiment: Percent inhibition against M5076 mouse reticulum cell sarcoma after administration at 62.5 mg/kg orally on day 20; format: functional; settings: M5076, 480 h, route oral; procedure, shortened: as §4
Mus musculus [16] = experiment: Weight change in M5076 mouse reticulum cell sarcoma after administration at 62.5 mg/kg orally; format: functional; settings: route oral; procedure, shortened: as §3
Mus musculus [17] = experiment: Percent inhibition against M5076 mouse reticulum cell sarcoma after administration at 750 mg/kg orally on day 20; format: functional; settings: M5076, 480 h, route oral; procedure, shortened: as §4
Mus musculus [18] = experiment: Weight change in M5076 mouse reticulum cell sarcoma after administration at 500 mg/kg orally; format: functional; settings: route oral; procedure, shortened: as §3
Mus musculus [19] = experiment: Percent treated was determined after administration at 62.5 mg/kg orally; format: functional; settings: route oral; procedure, shortened: as §2
Mus musculus [20] = experiment: Tested for 60-day survivors after administration at 250 mg/kg orally in M5076 mouse reticulum cell sarcoma; format: functional; settings: route oral; procedure, shortened: as §5
Mus musculus [21] = experiment: Weight change in M5076 mouse reticulum cell sarcoma after administration at 125 mg/kg orally; format: functional; settings: route oral; procedure, shortened: as §3
Mus musculus [22] = experiment: Tested for 60-day survivors after administration at 62.5 mg/kg orally in M5076 mouse reticulum cell sarcoma; format: functional; settings: route oral; procedure, shortened: as §5
Mus musculus [23] = experiment: Weight change in M5076 mouse reticulum cell sarcoma after administration at 750 mg/kg orally; format: functional; settings: route oral; procedure, shortened: as §3
Mus musculus [24] = experiment: Percent treated was determined after administration at 500 mg/kg orally; format: functional; settings: route oral; procedure, shortened: as §2
Mus musculus [25] = experiment: Percent treated was determined after administration at 250 mg/kg orally; format: functional; settings: route oral; procedure, shortened: as §2

Structure (SMILES) | IC50 [1] [µM] | IC50 (L1210 [2]) [µM] | IC50 (MCF7) [µM] | IC50 [3] [µM] | IC50 (ST-KM-1) [µM] | IC50 (OST) [µM] | IC50 (A-375) [µM] | IC50 (KKLS) [µM] | IC50 (MKN-45) [µM] | IC50 (SW48) [µM] | IC50 (PC-13) [µM] | IC50 (COLO 320) [µM] | IC50 (PC-8) [µM] | IC50 (QG-95) [µM] | also measured
CC(=O)Nc1ccn([C@@H]2O[C@H](CO)C=C2C#N)c(=O)n1 | 97.8 | 68.8 |  |  |  |  |  |  |  |  |  |  |  |  | 
N#C[C@H]1[C@H](O)[C@@H](CO)O[C@H]1n1cnc2c(N)ncnc21 | 163 | 5.8 | > 360 | > 360 | > 360 | > 360 | 308 | > 360 | > 360 | > 360 | > 360 | > 360 | > 360 | > 360 | IC50 (HOS-TE85): > 360 µM; IC50 (HT-1080): > 360 µM; IC50 (PC-9): > 360 µM
N#C[C@H]1C(O)[C@@H](CO)O[C@H]1n1ccc(=O)[nH]c1=O (stereo not given in full) |  |  |  |  |  |  |  |  |  |  |  |  |  |  | inhibition at 100 µg/mL (L1210 [4]): 10.2%; inhibition at 100 µg/mL [5]: 8.4%
Nc1ccn([C@@H]2O[C@H](CO)[C@@H](O)[C@@H]2O)c(=O)n1 [CYTARABINE] | 2.3 | 0.05 | 0.62 | > 410 | > 410 | > 410 | > 410 | > 410 | 57.6 | > 410 | > 410 | 0.04 | 1.1 | > 410 | 
C[C@H]1O[C@@H](n2cc(F)c(=O)[nH]c2=O)[C@H](O)[C@@H]1O [DOXIFLURIDINE] |  |  |  |  |  |  |  |  |  |  |  |  |  |  | T/C (Mus musculus [6]): 92%; Weight change (Mus musculus [7]): 2 g; inhibition in vivo at 500 mg/kg (Mus musculus [8]): 19%; inhibition in vivo at 250 mg/kg (Mus musculus [9]): 15%; Survivors (Mus musculus [10]): 0; Survivors (Mus musculus [11]): 0; Survivors (Mus musculus [12]): 0; T/C (Mus musculus [13]): 98%; inhibition in vivo at 125 mg/kg (Mus musculus [14]): 18%; inhibition in vivo at 62.5 mg/kg (Mus musculus [15]): 8%; Weight change (Mus musculus [16]): 2.8 g; inhibition in vivo at 750 mg/kg (Mus musculus [17]): 50%; Weight change (Mus musculus [18]): 2.5 g; T/C (Mus musculus [19]): 88%; Survivors (Mus musculus [20]): 0; Weight change (Mus musculus [21]): 1.8 g; Survivors (Mus musculus [22]): 0; Weight change (Mus musculus [23]): 0.8 g; T/C (Mus musculus [24]): 104%; T/C (Mus musculus [25]): 86%
